Screening data from PubChem BioAssay.
TRPC4 agonist – activators of mouse TRPC4 channel, primary screen, Fluo4 calcium, HEK293 TRPC4beta/mu-opioid cells; AID 2237, 2010; Fluo4 calcium fluorescence; active compounds read high; 310,000 compounds, 0.49% hits; Short transient receptor potential channel 4 (Mus musculus), Q9QUQ5; B-score at 10 µM;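 active = B-score above 5 SD of library B-scores, and initial fluorescence ratio not above library mean plus 5 SD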;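 note: positive B-score marks a calcium rise read as TRPC4 activation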
Target sequence (Q9QUQ5 whole entry, looked up): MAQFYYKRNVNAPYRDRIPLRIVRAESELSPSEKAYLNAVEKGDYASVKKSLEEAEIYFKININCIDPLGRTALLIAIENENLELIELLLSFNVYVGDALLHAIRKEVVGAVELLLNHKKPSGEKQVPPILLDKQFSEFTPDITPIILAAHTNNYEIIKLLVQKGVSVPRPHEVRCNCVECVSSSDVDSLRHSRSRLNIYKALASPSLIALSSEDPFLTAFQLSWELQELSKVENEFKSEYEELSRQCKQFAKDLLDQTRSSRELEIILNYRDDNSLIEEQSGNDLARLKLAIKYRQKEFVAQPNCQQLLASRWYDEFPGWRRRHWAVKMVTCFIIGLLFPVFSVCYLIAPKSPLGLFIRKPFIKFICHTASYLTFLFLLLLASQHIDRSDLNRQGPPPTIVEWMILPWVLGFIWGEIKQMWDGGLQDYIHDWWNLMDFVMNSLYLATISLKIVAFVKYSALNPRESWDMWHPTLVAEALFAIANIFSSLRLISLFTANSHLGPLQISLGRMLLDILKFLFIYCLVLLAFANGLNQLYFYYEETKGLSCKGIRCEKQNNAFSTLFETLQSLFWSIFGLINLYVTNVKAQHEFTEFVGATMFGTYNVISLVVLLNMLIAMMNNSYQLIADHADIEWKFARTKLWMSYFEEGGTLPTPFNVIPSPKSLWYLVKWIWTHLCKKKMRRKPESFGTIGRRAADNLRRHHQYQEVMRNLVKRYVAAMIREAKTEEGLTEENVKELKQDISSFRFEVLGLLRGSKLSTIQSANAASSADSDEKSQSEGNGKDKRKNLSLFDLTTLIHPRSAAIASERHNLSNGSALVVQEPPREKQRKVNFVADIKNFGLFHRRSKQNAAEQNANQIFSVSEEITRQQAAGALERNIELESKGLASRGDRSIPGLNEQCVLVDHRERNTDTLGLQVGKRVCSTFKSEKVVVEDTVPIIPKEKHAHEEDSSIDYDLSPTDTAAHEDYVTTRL
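System – HEK293 cells stably co-expressing mouse TRPC4beta and mu-opioid receptor · Signal – Fluo4 calcium-sensitive dye fluorescence, kinetic, 1 Hz baseline · Benchmarks – buffer (low) and maximal DAMGO (high) · Read-out – B score of integrated fluorescence ratio per well · Incubation – dye loading 45 min room temperature, 110 s kinetic read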
TRPC6 inhibitor – mouse TRPC6 channel inhibitors, primary screen, cell-based, HEK293, membrane potential dye. Short transient receptor potential channel 6 (Mus musculus), Q61143. ACh-evoked depolarization; active compounds read low. B-score at 10 µM. 310,000 compounds, 1.1% hits. AID 2553, 2010;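 active = B-score under library mean minus 3 SD, initial fluorescence not abnormally high, positive integrated signal ratio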;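 note: B-score derived from integrated fluorescence ratio over the kinetic read; more negative B-score means stronger inhibition of depolarization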
TRPC4 inh – inhibitors of mouse TRPC4 channel, primary screen, Fluo4 calcium, HEK293 TRPC4beta/mu-opioid cells; DAMGO-evoked Fluo4 calcium flux; active compounds read low; B-score at 10 µM; 300,000 compounds, 0.39% hits; AID 2247, 2010;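 active = B-score over 3 SD under the library average, no early fluorescence shift, positive overall ratio signal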
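material = TRPC4beta/mu-opioid receptor HEK293 cell line | probe or stimulus = sequential submaximal and maximal DAMGO stimulation | compound dosing = one concentration per compound | measured by = Fluo4 Ca2+ flux fluorescence | evaluation = integrated fluorescence ratio relative to baseline, converted to per-well B score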
TRPC4 potent – positive allosteric modulators of TRPC4, primary screen, cell-based, mouse TRPC4beta, HEK293 mu-opioid, Fluo-4 calcium; Short transient receptor potential channel 4 (Mus musculus), Q9QUQ5; DAMGO EC20, Fluo-4 Ca2+ flux; active compounds read high; B-score at 10 µM; 310,000 compounds, 0.42% hits;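 active = B-score of calcium response area above 5 SD of library B-scores, with initial fluorescence ratio within 5 SD of library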
TRPC6 activator – mouse TRPC6 channel activators, primary screen, cell-based, HEK293, membrane potential dye | Short transient receptor potential channel 6 (Mus musculus), Q61143 | HEK293-TRPC6 membrane potential dye fluorescence; active compounds read high | B-score at 10 µM | 310,000 compounds, 0.13% hits | AID 2550, 2010;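 active = B-score of the integrated fluorescence ratio above library mean plus 3 SD, and starting fluorescence ratio within library mean plus 5 SD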;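 note: higher score means more depolarization so channel activation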
TRPC4 spec 2 – second selectivity test of TRPC6 inhibitors: effect on mouse TRPC4 | 920 compounds, 42% hits | inhibition, % at 10 µM | AID 2776 | HEK293 TRPC4/MOR, membrane potential dye fluorescence; channel activated by saturating DAMGO dose | shares compounds with TRPC6 inhibitor;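 active = compounds whose fluorescence signal differed from control wells by over 3 SD, either direction, in both duplicate plates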
TRPC4 spec – mouse TRPC4 modulation by TRPC6 hits, confirmation, selectivity assay for TRPC6 inhibitor project, cell-based, HEK293 TRPC4/mu-opioid, membrane potential dye | membrane potential fluorescence | shares compounds with TRPC6 inhibitor | 920 compounds, 61% hits | AID 2777, 2010 | activity change, negative = inhibition, % at 10 µM;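 active = rise or fall in signal beyond 3 SD of buffer-only wells in both replicate plates, either sign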;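 note: integrated kinetic ratio of fluorescence range over baseline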
HEK293 MPD ctr 2-1 – nonspecific membrane potential effects, parental HEK293, confirmation, counter-screen for TRPC6 inhibitor project, cell-based, second counter screen; shares compounds with TRPC6 inhibitor; AID 2779, 2010; signal change vs control, % at 10 µM; 920 compounds, 31% hits; parental HEK293 membrane potential dye fluorescence; maximal acetylcholine challenge after compound addition;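 active = membrane potential signal moving either way by over 3 SD of the maximum-effect control, in both duplicate plates, meaning non-specific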
HEK293 MPD ctr-1 – membrane potential modulation in parental HEK293, confirmation, counter-screen for TRPC6 inhibitor project, cell-based. parental HEK293 membrane potential dye fluorescence. 920 compounds, 60% hits. membrane potential signal change, % at 10 µM. AID 2780, 2010. shares compounds with TRPC6 inhibitor;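 active = membrane potential signal shifting up or down by more than 3 SD of buffer-only wells, on both duplicate plates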
HEK293 MPD ctr-2 – parental HEK293 membrane potential modulation, confirmation, counter-screen for TRPC6 modulator project, cell-based; shares compounds with TRPC6 inhibitor; membrane potential dye fluorescence; membrane potential signal change, % at 10 µM; 2,400 compounds, 51% hits; AID 488924, 2010;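 active = membrane potential signal moves up or down beyond 5 SD from buffer-only wells, on both duplicate plates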
HEK293 MPD ctr 2-2 – parental HEK293 nonspecific activity of TRPC6 modulators, second screen | membrane potential dye fluorescence; after compound, maximal acetylcholine stimulation | 2,400 compounds, 14% hits | shares compounds with TRPC6 inhibitor | inhibition, % at 10 µM;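 active = membrane potential signal drops by more than 5 SD from the mean control signal, in both duplicate plates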
TRPC4 ctr mod – TRPC4 modulation by TRPC6 hit compounds, confirmation, selectivity assay for TRPC6 modulator project, cell-based, HEK293 TRPC4/mu-opioid, membrane potential dye, mouse; AID 488927, 2010; percent change from control (negative = decrease, positive = increase), % at 10 µM; shares compounds with TRPC6 inhibitor; 2,400 compounds, 69% hits; membrane potential fluorescence;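 active = membrane potential signal moved up or down beyond 5 SD of buffer control wells, in both duplicate plates, actives on both sides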
TRPC4 ctr inh 2 – second check of whether TRPC6 modulators also affect mouse TRPC4; 2,400 compounds, 55% hits; shares compounds with TRPC6 inhibitor; HEK293 TRPC4/mu-opioid, membrane potential dye fluorescence; stimulated with maximal-effect DAMGO; inhibition, % at 10 µM;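 active = drop in membrane potential signal beyond 5 SD of the control wells in both duplicate plates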;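 note: TRPC4 counter screen for TRPC6 hits run under conditions tuned for TRPC6 not TRPC4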
TRPC6 block conf – mouse TRPC6 channel inhibitors, confirmation, HEK293 cells, membrane potential dye, duplicate; ACh-evoked depolarization; AID 488960, 2010; inhibition, % at 10 µM; shares compounds with TRPC6 inhibitor; 3,300 compounds, 43% hits;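 active = fluorescence ratio falls more than 5 SD below the full-stimulation control mean, in both duplicate runs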;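 note: integrated fluorescence ratio of peak minus minimum over baseline after agonist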
TRPC6 act confirm – mouse TRPC6 channel activators, confirmation, HEK293 cells, membrane potential dye, duplicate | 2,800 compounds, 11% hits | HEK293-TRPC6 membrane potential dye fluorescence, FDSS | activation, % at 10 µM | shares compounds with TRPC6 inhibitor;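 active = ratio signal rise beyond 5 SD above unstimulated control wells' mean, seen in both duplicate runs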
Large screens that a line does not name were inactive (follow-up assays come after a bar, where shown). In the library only some 2.3% were active in any assay of this set; here they are far more common.

CCCCN(C)C1=Nc2cccc3cccc1c23	TRPC6 inhibitor -7.52 | HEK293 MPD ctr-2 -194.0% | HEK293 MPD ctr 2-2 inactive | TRPC4 ctr mod -42.0% | TRPC4 ctr inh 2 69.0% | TRPC6 block conf 56.5% | TRPC6 act confirm inactive
Cc1ccc(-n2cccn2)c(CN2CCCC(C(=O)c3ccc4c(c3)OCO4)C2)c1 (centres undefined)	TRPC6 inhibitor -6.8, TRPC4 inh -8 | HEK293 MPD ctr-2 190% | HEK293 MPD ctr 2-2 inactive | TRPC4 ctr mod 14% | TRPC4 ctr inh 2 83% | TRPC6 block conf 53%
O=C(COc1ccccc1)NC1CCCCC1	none
COC(CNC(=O)c1ccc2c(c1)ncn2-c1ccc(F)cc1F)OC	TRPC6 inhibitor -5 | HEK293 MPD ctr-2 inactive | HEK293 MPD ctr 2-2 inactive | TRPC4 ctr mod 40% | TRPC4 ctr inh 2 72% | TRPC6 block conf inactive
Cc1ccc(N=C2C(=O)Nc3ccccc32)cc1	none
Cc1ccc([N+](=O)[O-])cc1NC(=O)CSc1nncn1-c1ccccn1	none
Cc1ccc(C2C(C#N)=C(N)Oc3cc(N)ccc32)cc1 (centres undefined)	TRPC6 activator 13.4 | HEK293 MPD ctr-2 inactive | HEK293 MPD ctr 2-2 inactive | TRPC4 ctr mod inactive | TRPC4 ctr inh 2 inactive | TRPC6 block conf inactive | TRPC6 act confirm inactive
Cn1c(=O)n(Cc2ccco2)c(=N)c2c3c(sc21)CCC3	TRPC6 inhibitor -7.1 | HEK293 MPD ctr-2 -184% | HEK293 MPD ctr 2-2 inactive | TRPC4 ctr mod -32% | TRPC4 ctr inh 2 46% | TRPC6 block conf 36% | TRPC6 act confirm inactive
CCOC(=O)C1CCN(C(=O)C(C)c2ccc([N+](=O)[O-])cc2)CC1 (centres undefined)	TRPC6 inhibitor -5 | HEK293 MPD ctr-2 inactive | HEK293 MPD ctr 2-2 inactive | TRPC4 ctr mod 12% | TRPC4 ctr inh 2 inactive | TRPC6 block conf inactive
CN(C)CCCNc1oc(-c2ccc(Cl)cc2)nc1C#N	none
CCN(CC)C(=O)C1CCCN(C(=O)CCn2nnnc2CN2CCOCC2)C1 (centres undefined)	none
CCOC(=O)N1CCN(C2CCCN(C(=O)c3cccc(Cl)c3)C2)CC1 (centres undefined)	none
CC(C)=CCCC(C)CN1CCC(n2nccc2NC(=O)c2ccc3c(c2)OCO3)CC1 (centres undefined)	TRPC6 inhibitor -7.3 | TRPC4 spec 2 36% | TRPC4 spec 6.8% | HEK293 MPD ctr 2-1 268% | HEK293 MPD ctr-1 10% | TRPC6 block conf 56% | TRPC6 act confirm inactive
CCCCn1c(N)c(N(CCOC)C(=O)c2c(-c3ccccc3)noc2C)c(=O)[nH]c1=O	none
CCN(CC(=O)NCc1cccs1)C(=O)CCC(=O)c1ccc(F)cc1	none
CC(C)(C)c1ccc(OCCCCCCN2CCNCC2)cc1	TRPC6 inhibitor -7.74 | TRPC4 spec 2 52.0% | TRPC4 spec -0.1% | HEK293 MPD ctr 2-1 inactive | HEK293 MPD ctr-1 2.7% | TRPC6 block conf 61.1% | TRPC6 act confirm inactive
Cc1cccc(OCC(=O)Nc2ccccc2N2CCN(C)CC2)c1	none
Cc1ccc2c(c1)C1C=CCC1C(C(=O)NCCCN1CCOCC1)N2 (centres undefined)	none
CCN(CC)c1ccc(Nc2nc(N3CCOCC3)c3ccccc3n2)cc1	TRPC6 inhibitor -5.2 | HEK293 MPD ctr-2 -143% | HEK293 MPD ctr 2-2 inactive | TRPC4 ctr mod -32% | TRPC4 ctr inh 2 56% | TRPC6 block conf inactive | TRPC6 act confirm inactive
CCN(CC)CCN(C(=O)Cn1nnc(-c2ccc(C)o2)n1)C(C(=O)NC1CCCC1)c1ccc(F)cc1 (centres undefined)	TRPC6 activator 30 | HEK293 MPD ctr-2 343% | HEK293 MPD ctr 2-2 inactive | TRPC4 ctr mod 68% | TRPC4 ctr inh 2 44% | TRPC6 block conf inactive | TRPC6 act confirm 192%
NS(=O)(=O)c1ccc(-n2nncc2-c2ccco2)cc1	none
Cc1ccc(S(=O)(=O)N(C)C)cc1NC(=O)COC(=O)C1CC1	none
O=C(CSc1nc2ccccc2c(=O)n1CC1CCCO1)Nc1ccccc1Cl (centres undefined)	none
CCCn1ncc(CN2CCC(CO)(CC3CCCCO3)CC2)c1C (centres undefined)	none
COC(=O)c1ccccc1NC(=O)Cn1c(=O)n(CCC(=O)NC2CCN(Cc3ccccc3)CC2)c(=O)c2ccccc21	none
